From ChEMBL document CHEMBL2321719, “Discovery of novel α₁-adrenoceptor ligands based on the antipsychotic sertindole suitable for labeling as PET ligands” (Bioorg Med Chem, 2013)

Key:
[1] = Ratio of drug level in brain to plasma at steady state in rat at 1000 ng/g after 5 hrs; format: ADME, cell-free; details: brain and plasma, read-out: BPR
How it was run: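 Steady-state rat brain/plasma ratio was estimated from equilibrium-dialysis free fractions (spike 1000 ng/g, 5 h, 37 °C, LC–MS/MS) as fu,plasma/fu,brain. This assumes passive distribution, with equal unbound concentrations in brain and plasma.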

[2] = Ratio of drug level in brain to plasma in rat at 1 hr; format: ADME, cell-free; details: brain and plasma, read-out: BPR
[3] = Unbound fraction in rat brain at 1000 ng/g after 5 hrs by equilibrium dialysis method; format: ADME, tissue-based
How it was run: (§1)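 Free fraction was measured by 96-well equilibrium dialysis through 3 kDa membranes. Plasma was diluted 1:1 with PBS; rat brain was sonicated on ice to 1:2 brain:PBS. Matrices were spiked at 1000 ng/g (n = 6) and dialysed against PBS for 5 h at 37 °C. Samples were read by LC–MS/MS, and fu was calculated per Kalvass–Maurer with correction for brain dilution.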

[4] = Unbound fraction in rat plasma at 1000 ng/g after 5 hrs by equilibrium dialysis method; format: ADME, cell-free; how it was run: as §1
[5] = Apparent permeability across apical to basolateral side in human Caco2 cells at 1 to 20 uM by LC-MS/MS analysis; format: ADME, cell-based; details: Caco-2
How it was run: (§2)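 Caco-2 monolayers were grown on permeable filters for 21–28 days. A 2 mM DMSO stock was diluted in Hanks-Hepes buffer, pH 7.4, and added to the apical (A–B) or basolateral (B–A) side. The receiver side was sampled over 240 min and topped up with fresh buffer, then analysed by LC–MS/MS. […] Efflux ratio = Papp(B–A)/Papp(A–B).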

D(2) dopamine receptor = D(2) dopamine receptor (Homo sapiens, UniProt P14416); test: Displacement of [3H]spiperone from human dopamine D2 receptor expressed in CHO cells after 30 mins by scintillation counting analysis; format: cell-based
[6] = molecular target: T1, Alpha-1A adrenergic receptor (Bos taurus, UniProt P18130); test: Displacement of [3H]prazosine from bovine alpha1A adrenoceptor expressed in BHK cells after 20 mins by scintillation counting analysis; format: cell-based
T1 sequence (P18130 whole entry): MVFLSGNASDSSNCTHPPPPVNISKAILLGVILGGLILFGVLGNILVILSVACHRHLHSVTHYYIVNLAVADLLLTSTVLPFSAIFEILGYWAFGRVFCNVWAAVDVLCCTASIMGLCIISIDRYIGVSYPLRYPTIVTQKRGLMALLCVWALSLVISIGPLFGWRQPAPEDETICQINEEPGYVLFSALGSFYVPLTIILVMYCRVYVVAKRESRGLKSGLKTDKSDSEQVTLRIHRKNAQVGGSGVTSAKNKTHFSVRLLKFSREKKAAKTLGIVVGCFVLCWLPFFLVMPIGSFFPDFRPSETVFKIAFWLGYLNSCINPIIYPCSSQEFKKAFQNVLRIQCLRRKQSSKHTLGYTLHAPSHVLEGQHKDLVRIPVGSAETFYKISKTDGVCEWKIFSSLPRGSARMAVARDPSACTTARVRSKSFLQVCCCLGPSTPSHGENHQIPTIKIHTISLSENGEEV

[7] = Selectivity ratio of Ki for human dopamine D2 receptor to Ki for bovine alpha1A adrenoceptor
How it was run: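 D2: human receptor in CHO membranes, 0.1 nM [3H]spiperone, 50 mM Tris pH 7.4, nonspecific binding with haloperidol, 30 min at 37 °C. Both used GF/B filtration, ≥2 ten-point curves and Cheng–Prusoff.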

[8] = Unbound fraction in human plasma at 1000 ng/g after 5 hrs by equilibrium dialysis method; format: ADME, cell-free; how it was run: as §1
[9] = Unbound fraction in cynomolgus monkey plasma at 1000 ng/g after 5 hrs by equilibrium dialysis method; format: ADME, cell-free, Macaca fascicularis; how it was run: as §1
[10] = Unbound fraction in rhesus monkey plasma at 1000 ng/g after 5 hrs by equilibrium dialysis method; format: ADME, cell-free, Macaca mulatta; how it was run: as §1
[11] = Efflux ratio of apparent permeability from basolateral to apical side over apical to basolateral side in human Caco2 cells at 20 uM; format: ADME, cell-based; details: Caco-2
How it was run: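 Caco-2 monolayers grown 21–28 days on permeable filters; 2 mM DMSO stock diluted in Hanks-Hepes buffer, pH 7.4, and added to the apical (A–B) or basolateral (B–A) chamber. The opposite chamber was sampled over 240 min, with buffer replaced, and analysed by LC–MS/MS. Papp = dQ/dt × 1/(A × C0), with area 1.1 cm²; ratio = Papp(B–A)/Papp(A–B); N = 2.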

[12] = Apparent permeability across apical to basolateral side in human Caco2 cells at 20 uM by LC-MS/MS analysis; format: ADME, cell-based; details: Caco-2; how it was run: as §2
[13] = molecular target: 5-hydroxytryptamine receptor 2A (Homo sapiens, UniProt P28223); test: Binding affinity to 5-HT2A receptor (unknown origin) by radioligand displacement assay
How it was run: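 This external human 5-HT2A binding assay (Cerep) tested compounds at two concentrations, one of them 100 nM. Ki was derived from a single run, so the error is unknown.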

[14] = molecular target: T2, Alpha-1D adrenergic receptor (Rattus norvegicus, UniProt P23944); test: Displacement of [3H]prazosine from rat alpha1D adrenoceptor expressed in CHO cells after 20 mins by scintillation counting analysis; format: cell-based
T2 sequence (P23944 whole entry): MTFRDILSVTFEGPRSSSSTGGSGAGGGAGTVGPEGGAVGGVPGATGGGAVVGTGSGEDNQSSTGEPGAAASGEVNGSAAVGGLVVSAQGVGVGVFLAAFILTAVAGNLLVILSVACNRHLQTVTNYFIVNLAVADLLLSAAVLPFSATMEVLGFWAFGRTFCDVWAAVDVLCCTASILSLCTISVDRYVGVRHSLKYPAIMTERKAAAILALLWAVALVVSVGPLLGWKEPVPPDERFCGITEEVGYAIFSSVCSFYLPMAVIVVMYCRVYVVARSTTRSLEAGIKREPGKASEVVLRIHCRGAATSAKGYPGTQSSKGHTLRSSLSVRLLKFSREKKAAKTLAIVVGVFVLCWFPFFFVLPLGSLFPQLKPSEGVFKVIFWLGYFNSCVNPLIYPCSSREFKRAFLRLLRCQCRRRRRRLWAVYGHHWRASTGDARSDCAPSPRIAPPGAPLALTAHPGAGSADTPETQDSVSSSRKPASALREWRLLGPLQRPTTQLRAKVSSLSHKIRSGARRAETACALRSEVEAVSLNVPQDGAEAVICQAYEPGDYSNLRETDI

[15] = molecular target: T3, Alpha-1B adrenergic receptor (Mesocricetus auratus, UniProt P18841); test: Displacement of [3H]prazosine from hamster alpha1B adrenoceptor expressed in Rat1 cells after 20 mins by scintillation counting analysis; format: cell-based
T3 sequence (P18841 whole entry): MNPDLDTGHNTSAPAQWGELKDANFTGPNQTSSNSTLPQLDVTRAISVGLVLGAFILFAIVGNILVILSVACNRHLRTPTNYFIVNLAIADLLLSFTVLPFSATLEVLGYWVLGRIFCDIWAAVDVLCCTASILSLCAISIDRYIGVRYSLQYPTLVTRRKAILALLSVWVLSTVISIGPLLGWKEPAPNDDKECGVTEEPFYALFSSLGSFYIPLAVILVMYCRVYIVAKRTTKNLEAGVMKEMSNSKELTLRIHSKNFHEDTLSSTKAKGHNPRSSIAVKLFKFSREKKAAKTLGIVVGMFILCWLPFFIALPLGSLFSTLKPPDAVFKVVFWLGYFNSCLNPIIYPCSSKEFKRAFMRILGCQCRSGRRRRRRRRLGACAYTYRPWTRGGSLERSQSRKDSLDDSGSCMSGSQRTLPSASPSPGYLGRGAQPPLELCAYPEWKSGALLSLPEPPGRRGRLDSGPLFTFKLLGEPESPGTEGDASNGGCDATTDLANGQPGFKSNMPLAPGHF

[16] = molecular target: 5-hydroxytryptamine receptor 6 (Homo sapiens, UniProt P50406); test: Displacement of [3H]LSD from human 5-HT6 receptor expressed in human HeLa cells after 60 mins by scintillation counting analysis; format: cell-based
How it was run: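 HeLa cells expressing human 5-HT6 were homogenised in 50 mM Tris, pH 7.4. Binding used 50 mM Tris, pH 7.7, and 1 nM [3H]LSD, with nonspecific binding taken with an indolylpiperidine 5-HT6 ligand. Incubation was 60 min at 22 °C, followed by GF/B filtration and scintillation counting. Ki came from ≥2 ten-point curves, via Cheng–Prusoff.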

[17] = molecular target: 5-hydroxytryptamine receptor 1B (Homo sapiens, UniProt P28222); test: Displacement of [3H]CT from human 5-HT1B receptor expressed in human HeLa cells after 60 mins by scintillation counting analysis; format: cell-based
How it was run: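 Membranes from HeLa cells expressing human 5-HT1B were prepared in ice-cold 50 mM Tris, pH 7.4. The assay ran in 50 mM Tris, pH 7.7, with 0.8 mg/mL WGA SPA beads and 1.5 nM [3H]CT, for 60 min at room temperature, read by scintillation counting. Nonspecific binding was taken with 5-HT creatinine sulphate. Ki came from ≥2 ten-point curves spanning 4 decades, via Cheng–Prusoff.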

[18] = Efflux ratio of apparent permeability from basolateral to apical side over apical to basolateral side in human Caco2 cells at 1 to 20 uM; format: ADME, cell-based; details: Caco-2; how it was run: as §2

Chain of D(2) dopamine receptor (P14416 whole entry): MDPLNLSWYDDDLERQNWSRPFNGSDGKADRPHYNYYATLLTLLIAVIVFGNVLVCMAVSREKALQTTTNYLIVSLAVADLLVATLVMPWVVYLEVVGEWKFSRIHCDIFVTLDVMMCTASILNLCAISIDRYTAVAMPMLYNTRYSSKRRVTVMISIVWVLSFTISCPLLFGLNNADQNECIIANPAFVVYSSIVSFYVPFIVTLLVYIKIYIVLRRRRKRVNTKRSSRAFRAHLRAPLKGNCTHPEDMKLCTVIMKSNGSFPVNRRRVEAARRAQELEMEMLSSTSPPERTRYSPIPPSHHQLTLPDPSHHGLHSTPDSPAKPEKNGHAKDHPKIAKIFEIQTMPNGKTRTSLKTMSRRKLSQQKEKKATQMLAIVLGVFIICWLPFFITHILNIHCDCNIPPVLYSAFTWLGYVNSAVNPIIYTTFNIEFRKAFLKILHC
Chain of 5-hydroxytryptamine receptor 2A (P28223 whole entry): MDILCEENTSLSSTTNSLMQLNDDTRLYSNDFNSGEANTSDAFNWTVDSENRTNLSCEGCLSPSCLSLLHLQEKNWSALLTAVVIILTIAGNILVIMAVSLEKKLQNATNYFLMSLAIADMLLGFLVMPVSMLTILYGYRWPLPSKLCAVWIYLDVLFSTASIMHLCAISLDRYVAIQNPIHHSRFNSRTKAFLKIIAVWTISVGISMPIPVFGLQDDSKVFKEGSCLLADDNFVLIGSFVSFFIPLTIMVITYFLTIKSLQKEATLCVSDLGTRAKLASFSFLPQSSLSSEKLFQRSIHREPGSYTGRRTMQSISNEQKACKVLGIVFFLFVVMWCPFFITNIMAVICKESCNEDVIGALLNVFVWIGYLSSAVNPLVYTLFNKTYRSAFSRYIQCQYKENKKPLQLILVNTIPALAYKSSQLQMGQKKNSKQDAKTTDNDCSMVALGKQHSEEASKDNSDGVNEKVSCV
Chain of 5-hydroxytryptamine receptor 1B (P28222 whole entry): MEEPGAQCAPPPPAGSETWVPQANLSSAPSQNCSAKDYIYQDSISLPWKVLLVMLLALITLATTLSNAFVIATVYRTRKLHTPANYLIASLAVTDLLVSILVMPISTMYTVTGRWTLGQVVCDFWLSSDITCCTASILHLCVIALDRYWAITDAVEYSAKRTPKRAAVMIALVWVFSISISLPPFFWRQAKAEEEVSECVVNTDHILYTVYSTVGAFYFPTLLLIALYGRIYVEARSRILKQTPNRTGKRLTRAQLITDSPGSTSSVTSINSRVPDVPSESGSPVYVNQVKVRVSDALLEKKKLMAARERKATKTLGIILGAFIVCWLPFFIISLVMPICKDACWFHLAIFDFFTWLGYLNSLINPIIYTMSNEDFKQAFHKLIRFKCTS
Chain of 5-hydroxytryptamine receptor 6 (P50406 whole entry): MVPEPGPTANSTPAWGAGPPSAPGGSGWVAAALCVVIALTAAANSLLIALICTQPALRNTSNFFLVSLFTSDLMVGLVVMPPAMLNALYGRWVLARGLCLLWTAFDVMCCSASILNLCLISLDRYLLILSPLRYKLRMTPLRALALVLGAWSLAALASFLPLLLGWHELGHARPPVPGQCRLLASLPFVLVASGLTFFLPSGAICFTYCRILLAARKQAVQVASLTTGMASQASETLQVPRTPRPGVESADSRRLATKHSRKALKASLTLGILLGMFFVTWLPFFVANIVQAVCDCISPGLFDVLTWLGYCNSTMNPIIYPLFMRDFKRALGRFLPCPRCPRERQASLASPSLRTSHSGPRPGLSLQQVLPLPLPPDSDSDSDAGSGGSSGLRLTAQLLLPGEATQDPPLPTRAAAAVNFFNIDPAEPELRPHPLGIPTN

Compound	Kp at 5 h, 1000 ng/g [1]	fraction unbound at 5 h, 1000 ng/g [3]	fraction unbound at 5 h, 1000 ng/g [4]	Ki (D(2) dopamine receptor) [nM]	Ki [6] [nM]	Ratio Ki [7]	further results
Cn1nnc(-c2ccc3c(c2)c(C2CCN(CCN4CCNC4=O)CC2)cn3-c2ccc(F)cc2)n1	6.3	0.0035	0.022				Kp at 1 h [2]: 0.26; Papp A→B at up to 20 µM [5]: 12 ×10⁻⁶ cm/s
CN1CCC(c2cn(-c3ccncc3)c3ccc(-c4cccnc4)cc23)CC1				1100	22	50	
CN1CCC(c2cn(-c3ccncc3)c3ccc(-c4cncnc4)cc23)CC1				830	19	44	
CN1CCC(c2cn(-c3ccncc3)c3ccc(-c4ccncc4)cc23)CC1				260	24	11	
CN1CCC(c2cn(-c3ccncc3)c3ccc(-c4cnn(C)c4)cc23)CC1				6400	38	168	
CN1CCC(c2cn(-c3ccc(F)cc3)c3ccc(-c4ncn(C)n4)cc23)CC1	37	0.002	0.074	220	0.16	1380	fraction unbound at 5 h, 1000 ng/g [8]: 0.17; fraction unbound at 5 h, 1000 ng/g [9]: 0.16; fraction unbound at 5 h, 1000 ng/g [10]: 0.18; efflux ratio at 20 µM [11]: 0.7; Papp A→B at 20 µM [12]: 18 ×10⁻⁶ cm/s; Ki [13]: 89 nM; Ki [14]: 15 nM; Ki [15]: 6.4 nM
CN1CCC(c2cn(-c3ccc(F)cc3)c3ccc(-c4cncnc4)cc23)CC1	35	0.0025	0.088				fraction unbound at 5 h, 1000 ng/g [8]: 0.096; fraction unbound at 5 h, 1000 ng/g [9]: 0.1; fraction unbound at 5 h, 1000 ng/g [10]: 0.13; Papp A→B at 20 µM [12]: 13 ×10⁻⁶ cm/s; Ki [16]: 16 nM; Ki [17]: 13 nM
Cn1cc(-c2ccc3c(c2)c(C2CCN(CCN4CCNC4=O)CC2)cn3-c2ccc(F)cc2)nn1	8.9	0.0081	0.072				Kp at 1 h [2]: > 0.05; Papp A→B at up to 20 µM [5]: 5 ×10⁻⁶ cm/s
COc1ccccc1N1CCN(CCN(C(=O)C2CCCCC2)c2ccccn2)CC1 [WAY-100,635]	1.2	0.084	0.1				Kp at 1 h [2]: 1.7; efflux ratio at up to 20 µM [18]: 0.9; Papp A→B at up to 20 µM [5]: 38 ×10⁻⁶ cm/s
CN1CCC(c2cn(-c3ccncc3)c3ccc(-c4ccnn4C)cc23)CC1				880	19	46	
CCN1CCC[C@H]1CNC(=O)c1c(O)c(Cl)cc(Cl)c1OC [RACLOPRIDE]	3.4	0.08	0.27				Kp at 1 h [2]: 6.4; efflux ratio at up to 20 µM [18]: 0.5; Papp A→B at up to 20 µM [5]: 66 ×10⁻⁶ cm/s

The remaining compounds from weak to strong by Ki (D(2) dopamine receptor), led by results:

Kp at 5 h, 1000 ng/g [1]	fraction unbound at 5 h, 1000 ng/g [3]	fraction unbound at 5 h, 1000 ng/g [4]	Ki (D(2) dopamine receptor) [nM]	Ki [6] [nM]	Ratio Ki [7]	Compound	further results
			160	0.54	296	CN1CCC(c2cn(-c3ccc(F)cc3)c3ccc(-c4ccn(C)n4)cc23)CC1	
			150	2.7	56	CN1CCC(c2cn(-c3ccc(F)cc3)c3ccc(-c4cnn(C)c4)cc23)CC1	
			76	2.3	33	CN1CCC(c2cn(-c3ccc(F)cc3)c3ccc(-c4cccnc4)cc23)CC1	
			69	0.28	246	CN1CCC(c2cn(-c3ccc(F)cc3)c3ccc(-c4nnn(C)n4)cc23)CC1	
			27	10	3	CN1CCC(c2cn(-c3ccc(F)cc3)c3ccc(-c4ccncc4)cc23)CC1	
			15	0.32	47	CN1CCC(c2cn(-c3ccc(F)cc3)c3ccc(-c4ccnn4C)cc23)CC1	
